# Laboratory results taken from ChEMBL document CHEMBL4130549, “Synthesis and bioactivities study of new antibacterial peptide mimics: The dialkyl cationic amphiphiles” (Eur J Med Chem, 2018).
# Active and inactive are the calls of the source. No cut-off for these calls is given here.
# Columns and labels:
# Staphylococcus aureus [1] = assay: Antibacterial activity against Staphylococcus aureus ATCC 29213 after 16 to 20 hrs by broth microdilution method; format: functional
# Outline: (§1)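 CLSI broth microdilution in cation-adjusted Mueller-Hinton broth. A 4-6 h culture was diluted to about 10⁶ CFU/mL and mixed 1:1 with twofold compound dilutions (256–0.5 µg/mL before mixing) prepared from aqueous stocks. Plates were incubated at 37 °C for 16-20 h. Each concentration was tested in duplicate, and the experiment was repeated at least twice.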
# Enterococcus faecalis = assay: Antibacterial activity against Enterococcus faecalis after 16 to 20 hrs by broth microdilution method; format: functional
# Outline: (§2)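 Broth microdilution per CLSI in cation-adjusted Mueller-Hinton broth; 4-6 h cultures (~10⁸ CFU/mL) diluted to ~10⁶ CFU/mL and mixed 1:1 with twofold dilutions of water-dissolved compound (256 to 0.5 µg/mL). Incubated 16-20 h at 37 °C; MIC read visually. Each concentration run in duplicate, whole experiment repeated at least twice. MRSA, KPC and NDM-1 strains were clinical isolates.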
# Escherichia coli [2] = assay: Antibacterial activity against Escherichia coli ATCC 25922 after 16 to 20 hrs by broth microdilution method; format: functional; outline: as §2
# Salmonella enterica = assay: Antibacterial activity against Salmonella enterica after 16 to 20 hrs by broth microdilution method; format: functional; outline: as §2
# Staphylococcus aureus [3] = assay: Antibacterial activity against methicillin-resistant Staphylococcus aureus after 16 to 20 hrs by broth microdilution method; format: functional; outline: as §1
# Klebsiella pneumoniae [4] = assay: Antibacterial activity against carbapenemase-producing Klebsiella pneumoniae after 16 to 20 hrs by broth microdilution method; format: functional; outline: as §2
# Enterobacteriaceae [5] = assay: Antibacterial activity against NDM-1-producing Enterobacteriaceae after 16 to 20 hrs by broth microdilution method; format: functional; outline: as §2
# [6] = Hemolytic activity in sheep RBC after 1 hr; format: ADME, cell-based, Ovis aries, Erythrocyte; conditions: sheep red blood cells (erythrocytes)
# Outline: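 Sheep RBCs suspended at 5% in PBS; 150 µL added to 50 µL compound dilutions (5120 to 10 µg/mL series). Incubated 1 h at 37 °C, then centrifuged; supernatant absorbance read at 540 nm. Lysis (%) = (A−A0)/(Atotal−A0)×100, with untreated 5% RBC as A0 and 0.1% Triton X-100 as total.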
# Staphylococcus aureus [7] = assay: Antibacterial activity against methicillin-resistant Staphylococcus aureus isolate M1 after 16 to 20 hrs by broth microdilution method; format: functional; outline: as §1
# Staphylococcus aureus [8] = assay: Antibacterial activity against methicillin-resistant Staphylococcus aureus isolate M2 after 16 to 20 hrs by broth microdilution method; format: functional; outline: as §1
# Staphylococcus aureus [9] = assay: Antibacterial activity against methicillin-resistant Staphylococcus aureus isolate M3 after 16 to 20 hrs by broth microdilution method; format: functional; outline: as §1
# Staphylococcus aureus [10] = assay: Antibacterial activity against methicillin-resistant Staphylococcus aureus isolate M4 after 16 to 20 hrs by broth microdilution method; format: functional; outline: as §1
# Staphylococcus aureus [11] = assay: Antibacterial activity against methicillin-resistant Staphylococcus aureus isolate M5 after 16 to 20 hrs by broth microdilution method; format: functional; outline: as §1
# Staphylococcus aureus [12] = assay: Antibacterial activity against methicillin-resistant Staphylococcus aureus isolate M6 after 16 to 20 hrs by broth microdilution method; format: functional; outline: as §1
# Staphylococcus aureus [13] = assay: Antibacterial activity against methicillin-resistant Staphylococcus aureus isolate M7 after 16 to 20 hrs by broth microdilution method; format: functional; outline: as §1
# Staphylococcus aureus [14] = assay: Antibacterial activity against methicillin-resistant Staphylococcus aureus isolate M8 after 16 to 20 hrs by broth microdilution method; format: functional; outline: as §1
# Staphylococcus aureus [15] = assay: Antibacterial activity against methicillin-resistant Staphylococcus aureus isolate M9 after 16 to 20 hrs by broth microdilution method; format: functional; outline: as §1
# Staphylococcus aureus [16] = assay: Antibacterial activity against methicillin-resistant Staphylococcus aureus isolate M10 after 16 to 20 hrs by broth microdilution method; format: functional; outline: as §1
# Klebsiella pneumoniae [17] = assay: Antibacterial activity against carbapenemase-producing Klebsiella pneumoniae isolate K1 after 16 to 20 hrs by broth microdilution method; format: functional; outline: as §2
# Klebsiella pneumoniae [18] = assay: Antibacterial activity against carbapenemase-producing Klebsiella pneumoniae isolate K2 after 16 to 20 hrs by broth microdilution method; format: functional; outline: as §2
# Klebsiella pneumoniae [19] = assay: Antibacterial activity against carbapenemase-producing Klebsiella pneumoniae isolate K3 after 16 to 20 hrs by broth microdilution method; format: functional; outline: as §2
# Klebsiella pneumoniae [20] = assay: Antibacterial activity against carbapenemase-producing Klebsiella pneumoniae isolate K4 after 16 to 20 hrs by broth microdilution method; format: functional; outline: as §2
# Klebsiella pneumoniae [21] = assay: Antibacterial activity against carbapenemase-producing Klebsiella pneumoniae isolate K5 after 16 to 20 hrs by broth microdilution method; format: functional; outline: as §2
# Klebsiella pneumoniae [22] = assay: Antibacterial activity against carbapenemase-producing Klebsiella pneumoniae isolate K6 after 16 to 20 hrs by broth microdilution method; format: functional; outline: as §2
# Klebsiella pneumoniae [23] = assay: Antibacterial activity against carbapenemase-producing Klebsiella pneumoniae isolate K7 after 16 to 20 hrs by broth microdilution method; format: functional; outline: as §2
# Klebsiella pneumoniae [24] = assay: Antibacterial activity against carbapenemase-producing Klebsiella pneumoniae isolate K8 after 16 to 20 hrs by broth microdilution method; format: functional; outline: as §2
# Klebsiella pneumoniae [25] = assay: Antibacterial activity against carbapenemase-producing Klebsiella pneumoniae isolate K9 after 16 to 20 hrs by broth microdilution method; format: functional; outline: as §2
# Klebsiella pneumoniae [26] = assay: Antibacterial activity against carbapenemase-producing Klebsiella pneumoniae isolate K10 after 16 to 20 hrs by broth microdilution method; format: functional; outline: as §2
# Enterobacteriaceae [27] = assay: Antibacterial activity against NDM-1-producing Enterobacteriaceae isolate N1 after 16 to 20 hrs by broth microdilution method; format: functional; outline: as §2
# Enterobacteriaceae [28] = assay: Antibacterial activity against NDM-1-producing Enterobacteriaceae isolate N2 after 16 to 20 hrs by broth microdilution method; format: functional; outline: as §2
# Enterobacteriaceae [29] = assay: Antibacterial activity against NDM-1-producing Enterobacteriaceae isolate N3 after 16 to 20 hrs by broth microdilution method; format: functional; outline: as §2
# Enterobacteriaceae [30] = assay: Antibacterial activity against NDM-1-producing Enterobacteriaceae isolate N4 after 16 to 20 hrs by broth microdilution method; format: functional; outline: as §2
# Enterobacteriaceae [31] = assay: Antibacterial activity against NDM-1-producing Enterobacteriaceae isolate N5 after 16 to 20 hrs by broth microdilution method; format: functional; outline: as §2
# Enterobacteriaceae [32] = assay: Antibacterial activity against NDM-1-producing Enterobacteriaceae isolate N6 after 16 to 20 hrs by broth microdilution method; format: functional; outline: as §2
# Enterobacteriaceae [33] = assay: Antibacterial activity against NDM-1-producing Enterobacteriaceae isolate N7 after 16 to 20 hrs by broth microdilution method; format: functional; outline: as §2
# Enterobacteriaceae [34] = assay: Antibacterial activity against NDM-1-producing Enterobacteriaceae isolate N8 after 16 to 20 hrs by broth microdilution method; format: functional; outline: as §2
# Enterobacteriaceae [35] = assay: Antibacterial activity against NDM-1-producing Enterobacteriaceae isolate N9 after 16 to 20 hrs by broth microdilution method; format: functional; outline: as §2
# Enterobacteriaceae [36] = assay: Antibacterial activity against NDM-1-producing Enterobacteriaceae isolate N10 after 16 to 20 hrs by broth microdilution method; format: functional; outline: as §2
# Staphylococcus aureus [37] = assay: Induction of cytoplasmic membrane depolarization in Staphylococcus aureus ATCC 29213 at 20 ug/ml measured every 2 mins for 12 mins by diSC35 staining based fluorescence assay; format: functional, organism-based
# Outline: (§3)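 Mid-log cells (4–6 h) pelleted, washed and resuspended (~10^8 CFU/mL) in PBS for S. aureus, or in 5 mM HEPES, 5 mM glucose and 100 mM KCl (1:1:1) for E. coli. Preloaded with diSC35 (10 µM, 50 µL), 30 min for S. aureus and 40 min plus EDTA (200 µM, 50 µL) for E. coli. Baseline read 8 min (ex 622/em 670 nm), then compound added to 20 µg/mL final and read every 2 min for 12 min. Water control.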
# Escherichia coli [38] = assay: Induction of cytoplasmic membrane depolarization in Escherichia coli ATCC 25922 at 20 ug/ml measured every 2 mins for 12 mins by diSC35 staining based fluorescence assay; format: functional, organism-based; outline: as §3
# Staphylococcus aureus [39] = assay: Induction of inner membrane permeabilization in Staphylococcus aureus ATCC 29213 at 20 ug/ml measured every 2 mins for 12 mins by propidium iodide staining based fluorescence assay; format: functional, organism-based
# Outline: (§4)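 Mid-log cells (~10^8 CFU/mL) pre-incubated with propidium iodide (10 µM, 50 µL), 30 min for S. aureus and 40 min for E. coli. Fluorescence (ex 535/em 617 nm) read for 8 min, then compound added to 20 µg/mL final and monitored every 2 min for 12 min. Water-treated control.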
# Escherichia coli [40] = assay: Induction of inner membrane permeabilization in Escherichia coli ATCC 25922 at 20 ug/ml measured every 2 mins for 12 mins by propidium iodide staining based fluorescence assay; format: functional, organism-based; outline: as §4
# Escherichia coli [41] = assay: Induction of outer membrane permeabilization in Escherichia coli ATCC 25922 at 20 ug/ml measured every 2 mins for 12 mins by NPN staining based fluorescence assay; format: functional, organism-based
# Outline: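 Mid-log E. coli (~10^8 CFU/mL) in black plates pre-incubated about 40 min with NPN (10 µM, 50 µL). Baseline read 8 min (ex 350/em 420 nm), then compound added to 20 µg/mL final and fluorescence followed every 2 min for 12 min. Water-treated control.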
smiles,measurement,setting,value
CCCCCCCCN(CCCCCCCC)C(=O)[C@H](C)N.Cl,MIC,Staphylococcus aureus [1],4 µg/mL
same,MIC,Enterococcus faecalis,8 µg/mL
same,MIC,Escherichia coli [2],4 µg/mL
same,MIC,Salmonella enterica,32 µg/mL
same,MIC,Staphylococcus aureus [3],4 µg/mL
same,MIC,Klebsiella pneumoniae [4],16 µg/mL
same,MIC,Enterobacteriaceae [5],64 µg/mL
same,HC50 at 1 h,[6],306 µg/mL
same,MIC,Staphylococcus aureus [7],4 µg/mL
same,MIC,Staphylococcus aureus [8],4 µg/mL
same,MIC,Staphylococcus aureus [9],4 µg/mL
same,MIC,Staphylococcus aureus [10],4 µg/mL
same,MIC,Staphylococcus aureus [11],4 µg/mL
same,MIC,Staphylococcus aureus [12],4 µg/mL
same,MIC,Staphylococcus aureus [13],4 µg/mL
same,MIC,Staphylococcus aureus [14],4 µg/mL
same,MIC,Staphylococcus aureus [15],4 µg/mL
same,MIC,Staphylococcus aureus [16],4 µg/mL
same,MIC,Klebsiella pneumoniae [17],16 µg/mL
same,MIC,Klebsiella pneumoniae [18],16 µg/mL
same,MIC,Klebsiella pneumoniae [19],16 µg/mL
same,MIC,Klebsiella pneumoniae [20],32 µg/mL
same,MIC,Klebsiella pneumoniae [21],32 µg/mL
same,MIC,Klebsiella pneumoniae [22],32 µg/mL
same,MIC,Klebsiella pneumoniae [23],32 µg/mL
same,MIC,Klebsiella pneumoniae [24],16 µg/mL
same,MIC,Klebsiella pneumoniae [25],16 µg/mL
same,MIC,Klebsiella pneumoniae [26],16 µg/mL
same,MIC,Enterobacteriaceae [27],64 µg/mL
same,MIC,Enterobacteriaceae [28],64 µg/mL
same,MIC,Enterobacteriaceae [29],64 µg/mL
same,MIC,Enterobacteriaceae [30],64 µg/mL
same,MIC,Enterobacteriaceae [31],64 µg/mL
same,MIC,Enterobacteriaceae [32],64 µg/mL
same,MIC,Enterobacteriaceae [33],64 µg/mL
same,MIC,Enterobacteriaceae [34],64 µg/mL
same,MIC,Enterobacteriaceae [35],64 µg/mL
same,MIC,Enterobacteriaceae [36],64 µg/mL
same,Activity,Staphylococcus aureus [37],Active
same,Activity,Escherichia coli [38],Active
same,Activity,Staphylococcus aureus [39],Active
same,Activity,Escherichia coli [40],Active
same,Activity,Escherichia coli [41],Active
CCCCCCCCCCCN(CCCCCCCCCCC)C(=O)[C@@H](N)CCCCN.Cl.Cl,MIC,Staphylococcus aureus [1],4 µg/mL
same,MIC,Enterococcus faecalis,2 µg/mL
same,MIC,Escherichia coli [2],16 µg/mL
same,MIC,Salmonella enterica,8 µg/mL
same,MIC,Staphylococcus aureus [3],4 µg/mL
same,MIC,Klebsiella pneumoniae [4],8 µg/mL
same,MIC,Enterobacteriaceae [5],32 µg/mL
same,HC50 at 1 h,[6],89 µg/mL
same,MIC,Staphylococcus aureus [7],2 µg/mL
same,MIC,Staphylococcus aureus [8],1 µg/mL
same,MIC,Staphylococcus aureus [9],2 µg/mL
same,MIC,Staphylococcus aureus [10],2 µg/mL
same,MIC,Staphylococcus aureus [11],4 µg/mL
same,MIC,Staphylococcus aureus [12],4 µg/mL
same,MIC,Staphylococcus aureus [13],4 µg/mL
same,MIC,Staphylococcus aureus [14],4 µg/mL
same,MIC,Staphylococcus aureus [15],4 µg/mL
same,MIC,Staphylococcus aureus [16],4 µg/mL
same,MIC,Klebsiella pneumoniae [17],32 µg/mL
same,MIC,Klebsiella pneumoniae [18],16 µg/mL
same,MIC,Klebsiella pneumoniae [19],16 µg/mL
same,MIC,Klebsiella pneumoniae [20],8 µg/mL
same,MIC,Klebsiella pneumoniae [21],32 µg/mL
same,MIC,Klebsiella pneumoniae [22],32 µg/mL
same,MIC,Klebsiella pneumoniae [23],32 µg/mL
same,MIC,Klebsiella pneumoniae [24],8 µg/mL
same,MIC,Klebsiella pneumoniae [25],32 µg/mL
same,MIC,Klebsiella pneumoniae [26],32 µg/mL
same,MIC,Enterobacteriaceae [27],32 µg/mL
same,MIC,Enterobacteriaceae [28],32 µg/mL
same,MIC,Enterobacteriaceae [29],32 µg/mL
same,MIC,Enterobacteriaceae [30],32 µg/mL
same,MIC,Enterobacteriaceae [31],32 µg/mL
same,MIC,Enterobacteriaceae [32],32 µg/mL
same,MIC,Enterobacteriaceae [33],16 µg/mL
same,MIC,Enterobacteriaceae [34],16 µg/mL
same,MIC,Enterobacteriaceae [35],32 µg/mL
same,MIC,Enterobacteriaceae [36],32 µg/mL
same,Activity,Staphylococcus aureus [37],Active
same,Activity,Escherichia coli [38],Active
same,Activity,Staphylococcus aureus [39],Active
same,Activity,Escherichia coli [40],Active
same,Activity,Escherichia coli [41],Active
